A selection: hits, their analogues and other compounds. The true share with any hit is near 4%.
KCNQ1 block: human KCNQ1 channel inhibition | CHO-K1 KCNQ1, FluxOR thallium flux fluorescence; hits give high values | 310,000 compounds, 1.3% hits | AID 2642 | P51787 | B-score at 10 µM;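 active means compounds whose thallium flux B-score, printed positive for inhibition, exceeds three library SD while starting fluorescence stays within three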;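 further: channel opened by potassium depolarization with thallium stimulus after 20 min compound exposure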
KCNK3 block: human KCNK3 channel inhibition, primary screen | O14649 | CHO-KCNK3 thallium flux, FluxOR fluorescence; hits give low values | B-score at 10 µM | 340,000 compounds, 0.84% hits | AID 602410;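 active means B-score under library mean minus 4 SD, starting fluorescence ratio at most library mean plus 5 SD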;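 further: more negative B-score means stronger inhibition of thallium flux through KCNK3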
Target sequence (O14649 whole entry, looked up): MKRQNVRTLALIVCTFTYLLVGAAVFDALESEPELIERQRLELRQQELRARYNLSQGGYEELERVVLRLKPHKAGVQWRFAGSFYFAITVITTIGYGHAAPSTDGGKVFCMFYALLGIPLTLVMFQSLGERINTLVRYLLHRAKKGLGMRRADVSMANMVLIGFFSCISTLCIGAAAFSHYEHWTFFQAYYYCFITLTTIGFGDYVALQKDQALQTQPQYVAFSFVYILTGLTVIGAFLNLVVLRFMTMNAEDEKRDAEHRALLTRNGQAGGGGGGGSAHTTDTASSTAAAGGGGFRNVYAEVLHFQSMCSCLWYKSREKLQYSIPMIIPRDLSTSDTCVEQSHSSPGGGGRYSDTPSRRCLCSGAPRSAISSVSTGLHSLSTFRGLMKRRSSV
hERG rescue: compounds protecting human hERG from proarrhythmic drug block. Q12809. CHO-hERG, FluxOR thallium flux, dofetilide IC70 present. activation (rescue from dofetilide block), less the hit threshold, % at 10 µM. 310,000 compounds, 0.51% hits. AID 1511;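 active means activation above the mean of controls blocked by dofetilide plus 5 SD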;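 further: thallium influx through hERG after potassium depolarization seen as dye fluorescence rise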
PHOSPHO1 inh: inhibitors of human PHOSPHO1 phosphatase; 290,000 compounds, 1.1% hits; recombinant PHOSPHO1, absorbance phosphatase assay; inhibition, % at 13.3 µM; in the data active means inhibition above about 60%
Target sequence (Q8TCT1 whole entry, looked up): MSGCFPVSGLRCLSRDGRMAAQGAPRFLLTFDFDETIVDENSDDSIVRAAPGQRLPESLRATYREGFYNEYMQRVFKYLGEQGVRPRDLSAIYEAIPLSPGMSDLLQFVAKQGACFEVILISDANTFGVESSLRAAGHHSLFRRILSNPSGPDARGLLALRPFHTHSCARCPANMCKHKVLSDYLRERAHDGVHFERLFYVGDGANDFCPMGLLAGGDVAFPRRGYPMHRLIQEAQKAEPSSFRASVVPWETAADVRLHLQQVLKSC
KCNK9 inh: blocks the human KCNK9 two-pore domain potassium channel; HEK293 KCNK9, FluxOR thallium flux fluorescence; hits give low values; B-score at 10 µM; 310,000 compounds, 1.2% hits; AID 488922;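 active means ratio B-score over 3 SD below the library mean, with starting fluorescence within 5 SD of its mean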;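 further: negative B-score means less thallium flux so channel inhibition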
KCNQ1 act: human KCNQ1 channel potentiation or activation. 310,000 compounds, 0.35% hits. CHO-K1 KCNQ1, thallium flux FluxOR fluorescence; hits give high values. AID 2648. B-score at 10 µM;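 active means fluorescence ratio B-score, a plate-corrected score, at least three library SD, with initial intensity B-score within 5 SD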
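Doses: Single concentration per compound, DMSO matched to controls | Test system: KCNQ1-transfected CHO-K1 cells | Timing: 90 min dye loading and 20 min compound exposure, both at room temperature | Measured by: Kinetic FluxOR thallium fluorescence, 10-s 1-Hz baseline, 110-s post-stimulus read | Medium: Assay buffer with matched DMSO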
KCNK9 inh conf: confirmation of human KCNK9 potassium channel inhibitors. shares compounds with KCNK9 inh. HEK293 KCNK9 cells, FluxOR thallium flux fluorescence. inhibition, % at 10 µM. 4,900 compounds, 43% hits. AID 492992;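 active means thallium signal inhibited by more than 5 SD of the compound-free buffer control wells, on both duplicate plates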;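 further: 0% = assay buffer control wells without compound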
Kir21 sel: mouse Kir2.1 off-target activity of KCNK9 modulators; AID 492993; Kir2.1 cells, FluxOR thallium flux fluorescence; shares compounds with KCNK9 inh; 4,900 compounds, 4% hits; inhibition, % at 10 µM;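 active means thallium signal drop more than 5 SD beyond the mean of the no-compound control wells, seen in both duplicate plates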;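 further: signal is fluorescence rise after thallium addition divided by baseline fluorescence; plate controls were assay buffer only for no effect and full block by chlorpromazine control for full effect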
KCNK9 uninduced: non-induced cell nonspecific activity of KCNK9 modulators. shares compounds with KCNK9 inh. non-induced KCNK9-HEK293, FluxOR thallium flux. inhibition, % at 10 µM. 4,900 compounds, 40% hits. AID 492997;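 active means thallium signal drop beyond 5 SD of the untreated control mean, on both duplicate plates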;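 further: plate controls were buffer only IC0 wells for no effect and SID17386958 at its maximal inhibitory level for full effect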
Numbers without * were called inactive.

`O=C(NC(=S)Nc1cnc2ccccc2c1)c1ccccc1` gave KCNQ1 block inactive, KCNK3 block inactive, hERG rescue -7.7, PHOSPHO1 inh 42.8, KCNK9 inh inactive and KCNQ1 act inactive.
Screening COc1ccc(C(=O)CCC(=O)N2CCN(c3cc(C)ccc3C)CC2)cc1 returned KCNQ1 block inactive, KCNK3 block inactive, hERG rescue -2.5, PHOSPHO1 inh 26.6, KCNK9 inh inactive, KCNQ1 act inactive, KCNK9 inh conf inactive, Kir21 sel inactive and KCNK9 uninduced inactive.
For Cc1cccc(C)c1NC(=O)CSCCO the results were KCNQ1 block inactive, KCNK3 block inactive, hERG rescue -2.0, PHOSPHO1 inh -25.9, KCNK9 inh inactive and KCNQ1 act inactive.
Screening Cc1cc(=O)oc2cc(O)cc(OCc3ccccc3)c12 returned KCNK3 block inactive.
COc1ccccc1CC(=O)c1ccc(OCc2ccccc2)cc1 was read as KCNQ1 block inactive, KCNK3 block inactive, hERG rescue -14.6, KCNK9 inh inactive, KCNQ1 act inactive, KCNK9 inh conf inactive, Kir21 sel inactive and KCNK9 uninduced inactive.
Screening O=C(c1ccncc1)N1C2C=CC(C2)C1(C(F)(F)F)C(F)(F)F (configuration not stated) returned PHOSPHO1 inh -14.0.
`C/C(=N\Nc1nc2ccccc2s1)c1ccc(Br)s1` gave KCNQ1 block inactive, KCNK3 block inactive, hERG rescue 1.6, PHOSPHO1 inh 10.9, KCNK9 inh inactive, KCNQ1 act 10*, KCNK9 inh conf inactive, Kir21 sel inactive and KCNK9 uninduced inactive.
Screening COc1ccc(C(=O)NC(=S)Nc2ccc(CN3CCOCC3)cc2)cc1Br returned KCNQ1 block inactive, KCNK3 block inactive, hERG rescue 1.0, PHOSPHO1 inh -8.1, KCNK9 inh inactive, KCNQ1 act inactive, KCNK9 inh conf inactive, Kir21 sel inactive and KCNK9 uninduced inactive.
`COc1ccc2c(C)cc(SCC(=O)Nc3nsc(-c4ccc(C)cc4)n3)nc2c1` gave KCNQ1 block inactive, KCNK3 block inactive, hERG rescue -21.5, PHOSPHO1 inh -6.1, KCNK9 inh -13.7*, KCNQ1 act inactive, KCNK9 inh conf 48.0%*, Kir21 sel inactive and KCNK9 uninduced inactive.
CCOc1ccc(/C=N/NC(=O)CN2CCCCC2)cc1OCC was read as KCNQ1 block inactive, KCNK3 block inactive, hERG rescue -3.7, PHOSPHO1 inh 34.8, KCNK9 inh inactive and KCNQ1 act inactive.
`O=C(Nc1c2c(nn1-c1ccccc1)CS(=O)(=O)C2)c1cccs1` gave KCNQ1 block inactive, KCNK3 block inactive, hERG rescue -5.0, PHOSPHO1 inh 23.3, KCNK9 inh inactive and KCNQ1 act inactive.
Screening O=C(Nc1cccc(-c2cn3ccccc3n2)c1)c1cccs1 returned KCNQ1 block inactive, KCNK3 block inactive, hERG rescue -24.7, PHOSPHO1 inh 14.4, KCNK9 inh -8.52*, KCNQ1 act inactive, KCNK9 inh conf 52.0%*, Kir21 sel inactive and KCNK9 uninduced inactive.
`Cc1cc(C(=O)COc2cccnc2[N+](=O)[O-])c(C)n1Cc1cccs1` gave KCNQ1 block inactive, KCNK3 block inactive, hERG rescue -10.6, PHOSPHO1 inh 26.7, KCNK9 inh inactive and KCNQ1 act inactive.
COc1ccc(-c2cc(C(F)(F)F)nc(SCc3cccc(C(=O)O)c3)n2)cc1 was read as KCNQ1 block inactive, KCNK3 block inactive, hERG rescue -16.1, PHOSPHO1 inh 29.8, KCNK9 inh inactive, KCNQ1 act inactive, KCNK9 inh conf inactive, Kir21 sel inactive and KCNK9 uninduced inactive.
For Nc1nc2c(s1)COc1ccccc1-2 the results were KCNQ1 block inactive, KCNK3 block inactive, hERG rescue -4.5, PHOSPHO1 inh 40.7, KCNK9 inh inactive and KCNQ1 act inactive.
For CCCc1ccc(Oc2cn[nH]c2-c2ccc(O)c(C)c2O)cc1 the results were KCNQ1 block inactive, KCNK3 block inactive, hERG rescue -15.6, PHOSPHO1 inh -5.8, KCNK9 inh -9.89*, KCNQ1 act inactive, KCNK9 inh conf 55.5%*, Kir21 sel inactive and KCNK9 uninduced 44.0%*.
O=C1C(O)CCN1Cc1ccccc1 (configuration not stated) was read as KCNK3 block inactive.
CCC(C)[C@H](NC(=O)N1CC(=O)Nc2ccccc21)C(=O)N[C@H](C(=O)O)c1ccccc1 (some centres not stated) was read as KCNQ1 block inactive, KCNK3 block inactive, hERG rescue -3.9, PHOSPHO1 inh 24.0, KCNK9 inh inactive and KCNQ1 act inactive.
For CN(C(=O)COc1ccc(Cl)cc1)c1nnc(C23CC4CC(CC(C4)C2)C3)s1 the results were PHOSPHO1 inh -8.2.
Screening Cc1cc(-c2ccc(C)c(S(=O)(=O)NCc3ccc(OC(C)C)cc3)c2)on1 returned KCNQ1 block inactive, KCNK3 block inactive, hERG rescue -5.2, PHOSPHO1 inh 37.5, KCNK9 inh inactive and KCNQ1 act inactive.
`CCOC(=O)NC(=O)/C(N=Nc1ccc(C(F)(F)F)cc1)=C(\C)O` gave KCNQ1 block inactive, KCNK3 block inactive, hERG rescue -10.3, PHOSPHO1 inh -7.7, KCNK9 inh inactive and KCNQ1 act inactive.

From PubChem
